# From ChEMBL document CHEMBL5036319, “Discovery of Novel Benzothiazepinones as Irreversible Covalent Glycogen Synthase Kinase 3β Inhibitors for the Treatment of Acute Promyelocytic Leukemia” (J Med Chem, 2021)
# What was measured:
# [1] = Induction in caspase-mediated apoptosis in human NB-4 cells assessed as late apoptotic cells at 25 uM incubated for 24 hrs by Annexin V-FITC/propidium iodide staining based flow cytometry analysis (reference value: 1.06%); format: functional
# [2] = Induction in caspase-mediated apoptosis in human NB-4 cells assessed as early apoptotic cells at 12.5 uM incubated for 24 hrs in presence of Z-VAD-FMK by Annexin V-FITC/propidium iodide staining based flow cytometry analysis (reference value: 1.84%); format: functional
# [3] = Induction in caspase-mediated apoptosis in human NB4-DR1 cells assessed as late apoptotic cells at 25 uM incubated for 24 hrs by Annexin V-FITC/propidium iodide staining based flow cytometry analysis (reference value: 1.47%); format: functional
# [4] = Induction in caspase-mediated apoptosis in human NB4-DR1 cells assessed as necrotic cells at 12.5 uM incubated for 24 hrs by Annexin V-FITC/propidium iodide staining based flow cytometry analysis (reference value: 0.19%); format: functional
# HL-60 = assay: Cytotoxicity against human HL-60 cells assessed as reduction in cell viability measured after 24 hrs by CCK-8 assay; format: functional, cell-based; conditions: HL-60, 24 h
# In short: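 Cells were grown in RPMI-1640 or high-glucose DMEM with 10% FBS at 37 °C, 5% CO2, and seeded at 3 × 10^4 cells/well. Exposure was 24 h across serial concentrations (0−1000 μM in the screen). […] Three independent experiments, mean ± SEM.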
# [5] = Induction in caspase-mediated apoptosis in human NB-4 cells assessed as necrotic cells at 50 uM incubated for 24 hrs by Annexin V-FITC/Propidium iodide staining based flow cytometry analysis (reference value: 0.352%); format: functional
# [6] = target: Glycogen synthase kinase-3 alpha (Homo sapiens) (UniProt P49840); assay: Inhibition of recombinant human GSK-3alpha at 100 uM by mobility shift assay relative to control
# [7] = Induction in caspase-mediated apoptosis in human NB4-DR1 cells assessed as necrotic cells at 50 uM incubated for 24 hrs in presence of Z-VAD-FMK by Annexin V-FITC/propidium iodide staining based flow cytometry analysis (reference value: 0.223%); format: functional
# [8] = Induction in caspase-mediated apoptosis in human NB4-DR1 cells assessed as late apoptotic cells at 12.5 uM incubated for 24 hrs in presence of Z-VAD-FMK by Annexin V-FITC/propidium iodide staining based flow cytometry analysis (reference value: 2.54%); format: functional
# [9] = Induction in caspase-mediated apoptosis in human NB-4 cells assessed as late apoptotic cells at 50 uM incubated for 24 hrs by Annexin V-FITC/propidium iodide staining based flow cytometry analysis (reference value: 1.06%); format: functional
# [10] = Induction in caspase-mediated apoptosis in human NB-4 cells assessed as viable cells at 25 uM incubated for 24 hrs by Annexin V-FITC/propidium iodide staining based flow cytometry analysis (reference value: 96.6%); format: functional; conditions: read-out: Activity
# [11] = Induction in caspase-mediated apoptosis in human NB4-DR1 cells assessed as necrotic cells at 100 uM incubated for 24 hrs in presence of Z-VAD-FMK by Annexin V-FITC/propidium iodide staining based flow cytometry analysis (reference value: 0.223%); format: functional
# [12] = Induction in caspase-mediated apoptosis in human NB4-DR1 cells assessed as early apoptotic cells at 100 uM incubated for 24 hrs by Annexin V-FITC/propidium iodide staining based flow cytometry analysis (reference value: 1.43%); format: functional
# [13] = Induction in caspase-mediated apoptosis in human NB-4 cells assessed as early apoptotic cells at 50 uM incubated for 24 hrs by Annexin V-FITC/propidium iodide staining based flow cytometry analysis (reference value: 2.02%); format: functional
# [14] = Toxicity in BALB/c mouse xenografted with human NB-4 cells assessed as body weight loss at 15 mg/kg/day, ip administered for 2 weeks; format: organism-based; conditions: in vivo, 336 h
# In short: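 Female Balb/c nude mice (4 weeks old) injected subcutaneously in the right flank with 2 × 10^6 NB4 cells. At about 0.5 cm tumour diameter, mice were randomised (n = 5). Dosing was 15 mg/kg/d i.p. in corn oil, or corn-oil vehicle, daily for 2 weeks, with body weight recorded throughout; mean ± SEM.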
# [15] = Induction in caspase-mediated apoptosis in human NB-4 cells assessed as early apoptotic cells at 25 uM incubated for 24 hrs in presence of Z-VAD-FMK by Annexin V-FITC/propidium iodide staining based flow cytometry analysis (reference value: 1.84%); format: functional
# [16] = Induction in caspase-mediated apoptosis in human NB4-DR1 cells assessed as viable cells at 50 uM incubated for 24 hrs by Annexin V-FITC/propidium iodide staining based flow cytometry analysis (reference value: 96.9%); format: functional; conditions: read-out: Activity
# [17] = Induction in caspase-mediated apoptosis in human NB-4 cells assessed as necrotic cells at 25 uM incubated for 24 hrs in presence of Z-VAD-FMK by Annexin V-FITC/propidium iodide staining based flow cytometry analysis (reference value: 0.167%); format: functional
# [18] = Induction in caspase-mediated apoptosis in human NB4-DR1 cells assessed as necrotic cells at 12.5 uM incubated for 24 hrs in presence of Z-VAD-FMK by Annexin V-FITC/propidium iodide staining based flow cytometry analysis (reference value: 0.223%); format: functional
# [19] = Induction in caspase-mediated apoptosis in human NB4-DR1 cells assessed as necrotic cells at 25 uM incubated for 24 hrs in presence of Z-VAD-FMK by Annexin V-FITC/propidium iodide staining based flow cytometry analysis (reference value: 0.223%); format: functional
# [20] = Induction in caspase-mediated apoptosis in human NB-4 cells assessed as viable cells at 12.5 uM incubated for 24 hrs by Annexin V-FITC/propidium iodide staining based flow cytometry analysis (reference value: 96.6%); format: functional; conditions: read-out: Activity
# [21] = Induction in caspase-mediated apoptosis in human NB-4 cells assessed as viable cells at 100 uM incubated for 24 hrs in presence of Z-VAD-FMK by Annexin V-FITC/propidium iodide staining based flow cytometry analysis (reference value: 96.8%); format: functional; conditions: read-out: Activity
# [22] = Induction in caspase-mediated apoptosis in human NB-4 cells assessed as late apoptotic cells at 50 uM incubated for 24 hrs in presence of Z-VAD-FMK by Annexin V-FITC/propidium iodide staining based flow cytometry analysis (reference value: 1.15%); format: functional
# [23] = Cytotoxicity against HUVEC assessed as cell viability at 0 to 50 uM incubated for 24 hrs by CCK-8 assay relative to control; format: cell-based; conditions: human, dose 0-50 µM, read-out: Activity
# In short: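 HUVEC and LO2 normal cells were cultured in RPMI-1640 or DMEM with 10% FBS at 37 °C, 5% CO2, and seeded at 3 × 10^4 cells/well. They were exposed for 24 h to graded concentrations. CCK-8 incubation was 3 h at 37 °C, with A450 read and viability expressed versus untreated control. Three independent experiments, mean ± SEM.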
# [24] = Induction in caspase-mediated apoptosis in human NB4-DR1 cells assessed as early apoptosis cells at 25 uM incubated for 24 hrs in presence of Z-VAD-FMK by Annexin V-FITC/propidium iodide staining based flow cytometry analysis (reference value: 0.875%); format: functional
# Chain of Glycogen synthase kinase-3 alpha (Homo sapiens) (P49840 2-483 limits assumed): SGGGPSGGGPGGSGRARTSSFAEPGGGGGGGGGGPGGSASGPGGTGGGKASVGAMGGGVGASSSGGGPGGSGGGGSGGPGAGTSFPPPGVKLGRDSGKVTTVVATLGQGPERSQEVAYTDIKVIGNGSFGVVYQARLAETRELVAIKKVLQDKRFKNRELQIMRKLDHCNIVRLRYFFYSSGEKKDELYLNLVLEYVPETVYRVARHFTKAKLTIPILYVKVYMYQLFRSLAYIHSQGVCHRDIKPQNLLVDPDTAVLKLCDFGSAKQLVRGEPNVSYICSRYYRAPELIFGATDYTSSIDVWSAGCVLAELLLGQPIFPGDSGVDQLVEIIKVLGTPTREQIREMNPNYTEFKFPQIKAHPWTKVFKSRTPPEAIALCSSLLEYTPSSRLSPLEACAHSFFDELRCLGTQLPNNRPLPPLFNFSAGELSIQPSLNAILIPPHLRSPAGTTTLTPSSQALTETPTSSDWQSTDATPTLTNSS
smiles,measurement,setting,value
C=CC(=O)N1C(=O)CC(c2ccc(F)cc2)Sc2ccccc21 (stereo not given),Activity,[1],45.6%
same,Activity,[2],4.58%
same,Activity,[3],14.8%
same,Activity,[4],0.508%
same,IC50,HL-60,86.3 µM
same,Activity,[5],4.51%
same,inhibition,[6],87.3%
same,Activity,[7],0.584%
same,Activity,[8],2.74%
same,Activity,[9],74%
same,viability at 25 µM,[10],36.4%
same,Activity,[11],1.4%
same,Activity,[12],4.16%
same,Activity,[13],7.23%
same,Activity,[14],Toxic
same,Activity,[15],7.42%
same,viability at 50 µM,[16],79.7%
same,Activity,[17],1.38%
same,Activity,[18],0.332%
same,Activity,[19],0.485%
same,viability at 12.5 µM,[20],77%
same,viability at 100 µM,[21],72.2%
same,Activity,[22],11.7%
same,"viability at 24 h, up to 50 µM",[23],> 80%
same,Activity,[24],1.04%
